Laboratory results as given in ChEMBL document CHEMBL3853320, “Discovery of Imidazoquinolines as a Novel Class of Potent, Selective, and in Vivo Efficacious Cancer Osaka Thyroid (COT) Kinase Inhibitors” (J Med Chem, 2016).
≈ marks a conversion by molar mass, not a printed value. Values belong to the molecule of their own block, whether it stands above or below them. Calls of active or inactive are those of the source. The calls are words filed in the database; no cut-off is given here.

Key:
[1] = Drug metabolism in Sprague-Dawley rat liver S9 fraction assessed as 1-(2-(1-morpholinopropan-2-ylamino)benzo[d]thiazol-6-yl)-8-(pyridin-4-yl)-1H-imidazo[4,5-c][1,7]naphthyridin-4(5H)-one metabolite formation in presence of aldehyde oxidase inhibitor raloxifene at 10 uM; assay type: ADME, subcellular; conditions: s9, 10 µM
Summary of the method: (§1)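 M1 formation was measured in liver S9 incubations with no NADPH added, in the presence of the aldehyde oxidase inhibitor raloxifene. The rat S9 fraction received 10 μM raloxifene. The human S9 fraction was tested at two raloxifene concentrations.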

[2] = Drug metabolism in human liver S9 fraction assessed as 1-(2-(1-morpholinopropan-2-ylamino)benzo[d]thiazol-6-yl)-8-(pyridin-4-yl)-1H-imidazo[4,5-c][1,7]naphthyridin-4(5H)-one metabolite formation in presence of aldehyde oxidase inhibitor raloxifene; assay type: ADME, subcellular; summary of the method: as §1
[3] = molecular target: T1, Mitogen-activated protein kinase kinase kinase 8 (Homo sapiens, UniProt P41279); experiment: Inhibition of human COT (66 to 395 residues) expressed in Sf21 cells using 5-Fluo-Ahx-AGAGSGQLIDSNleANSFVGTR-NH2 as substrate after 60 mins by caliper microfluidic mobility shift assay
T1 sequence (P41279 whole entry, the tested form may be a part): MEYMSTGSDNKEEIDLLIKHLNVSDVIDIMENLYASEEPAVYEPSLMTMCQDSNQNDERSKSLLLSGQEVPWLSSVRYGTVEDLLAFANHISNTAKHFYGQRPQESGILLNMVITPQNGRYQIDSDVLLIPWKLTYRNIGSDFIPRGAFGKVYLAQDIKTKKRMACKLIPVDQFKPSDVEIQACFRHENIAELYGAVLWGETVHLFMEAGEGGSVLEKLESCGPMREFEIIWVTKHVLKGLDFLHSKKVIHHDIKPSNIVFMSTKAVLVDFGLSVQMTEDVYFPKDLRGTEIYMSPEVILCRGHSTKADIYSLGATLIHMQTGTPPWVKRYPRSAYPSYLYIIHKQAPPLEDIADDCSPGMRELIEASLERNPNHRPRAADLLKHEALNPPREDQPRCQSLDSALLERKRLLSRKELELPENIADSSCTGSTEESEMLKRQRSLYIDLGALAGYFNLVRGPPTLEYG

[4] = molecular target: T1, Mitogen-activated protein kinase kinase kinase 8; experiment: Inhibition of COT in LPS-stimulated human PBMC assessed as reduction in ERK1/2 phosphorylation incubated for 60 mins followed by LPS stimulation for 12 mins by flow cytometric analysis
Summary of the method: (§2)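 Primary human PBMCs were stimulated with LPS. Read-outs were pERK, TNFα release, or p65 phosphorylation, each reported as IC50.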

[5] = Equilibrium solubility of the compound at pH 6.8 after 16 hrs by mass spectrometric analysis; assay type: physicochemical; conditions: buffer
[6] = Octanol-water partition coefficient, log P of the compound by shake-flask method; assay type: physicochemical
[7] = molecular target: T1, Mitogen-activated protein kinase kinase kinase 8; experiment: Inhibition of COT in LPS-stimulated human PBMC assessed as reduction in TNFalpha release incubated for 1 hr followed by stimulation with LPS for 4 hrs by HTRF assay; summary of the method: as §2
[8] = Equilibrium solubility of the compound at pH 1 after 16 hrs by mass spectrometric analysis; assay type: physicochemical; conditions: buffer, pH 1, 16 h
[9] = Equilibrium solubility of the compound at pH 4 after 16 hrs by mass spectrometric analysis; assay type: physicochemical; conditions: buffer
[10] = Protein binding in human plasma at 5 uM after 4 hrs by rapid equilibrium dialysis method; assay type: ADME, cell-free; conditions: read-out: PPB (converted)
[11] = molecular target: T1, Mitogen-activated protein kinase kinase kinase 8; experiment: Inhibition of COT in LPS-stimulated human whole blood assessed as reduction in TNFalpha release incubated for 30 mins followed by stimulation with LPS for 3 hrs by HTRF assay; assay type: tissue-based
Summary of the method: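 Human whole blood was stimulated with LPS, and TNFα release was measured as IC50.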

[12] = Half life in beagle dog liver S9 fraction at 1 uM in absence of NADPH by HPLC/MS analysis
[13] = AUC (0 to 10.5 hrs) in MSU-induced beagle dog acute synovitis model at 15 mg/kg; assay type: ADME, organism-based, Canis lupus familiaris; design: time < 10.5 hr, dose 15 mg/kg; conditions: in vivo
Summary of the method: (§3)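 Dog uric acid-induced acute synovitis model. Groups were vehicle, the test article at 5 or 15 mg/kg, and meloxicam at 0.2 mg/kg as positive control. Exposure is reported as AUC over 0–10.5 h.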

[14] = Half life in beagle dog liver microsomes at 5 uM preincubated for 3 mins followed by NADPH addition measured after 1 hr by HPLC/MS analysis; assay type: ADME, Canis lupus familiaris
[15] = AUC (0 to 10.5 hrs) in MSU-induced beagle dog acute synovitis model at 5 mg/kg; assay type: ADME, organism-based, Canis lupus familiaris; design: time < 10.5 hr, dose 5 mg/kg; conditions: in vivo; summary of the method: as §3
[16] = Oral bioavailability in wild type Sprague-Dawley rat at 3 mg/kg; assay type: ADME, organism-based; conditions: in vivo
Summary of the method: (§4)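 Male wild-type Sprague–Dawley rats, n = 3 per group, housed under Swiss animal-welfare conditions (12 h light/dark, 22−24 °C). Each group received separate i.v. and oral doses, with plasma profiles used for PK parameters.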

[17] = Dose normalized AUC in wild type Sprague-Dawley rat at 3 mg/kg, po; assay type: ADME, organism-based; conditions: in vivo
Summary of the method: (§5)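 Pharmacokinetics in male Sprague–Dawley rats, n = 3 per group, after i.v. and p.o. dosing. AUC and Cmax are reported dose-normalized.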

[18] = Antiinflammatory activity in human PBMC assessed as inhibition of uric acid induced-IL-1beta formation stimulated with MSU crystals after 3 hrs in presence of ATP; assay type: functional, cell-based
Canis familiaris = experiment: Antiinflammatory activity in MSU-induced beagle dog acute synovitis model assessed as prevention of inflammation-driven lameness at 15 mg/kg, administered once a week 3 hrs post MSU injection measured after 6 hrs post last dose; assay type: functional, organism-based; conditions: Canis lupus familiaris
Summary of the method: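 Lameness was induced in dogs by uric acid injection into the joint. Treatment was vehicle, test article at 5 or 15 mg/kg, or meloxicam 0.2 mg/kg. Vertical peak force of the affected limb was measured on a force plate while trotting. The read-out was the time after treatment for that force to recover to 60% of the value measured before lameness.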

[19] = Terminal elimination half life in beagle dog at 0.1 mg/kg, iv or 0.3 mg/kg, po fasted 12 hrs prior to compound administration via cassette dosing and fed 2 hrs post dose; assay type: ADME, organism-based, Canis lupus familiaris; conditions: in vivo, read-out: beta t1/2 (converted)
Summary of the method: (§6)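 Beagle dogs, n = 3 per group, dosed i.v. and orally. PK parameters were derived from blood/plasma profiles, with exposure values dose-normalized.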

[20] = Tmax in wild type Sprague-Dawley rat at 1 mg/kg, iv or 3 mg/kg, po; assay type: ADME, organism-based; conditions: in vivo; summary of the method: as §4
[21] = Clearance in beagle dog at 0.1 mg/kg, iv or 0.3 mg/kg, po fasted 12 hrs prior to compound administration via cassette dosing and fed 2 hrs post dose; assay type: ADME, organism-based, Canis lupus familiaris; conditions: in vivo
Summary of the method: (§7)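 Pharmacokinetics in Beagle dogs, n = 3 per group, after i.v. and p.o. dosing. AUC and Cmax are reported dose-normalized.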

[22] = Clearance in wild type Sprague-Dawley rat at 1 mg/kg, iv or 3 mg/kg, po; assay type: ADME, organism-based; conditions: in vivo; summary of the method: as §5
[23] = Dose normalized Cmax in beagle dog at 0.1 mg/kg, iv or 0.3 mg/kg, po fasted 12 hrs prior to compound administration via cassette dosing and fed 2 hrs post dose; assay type: ADME, organism-based, Canis lupus familiaris; conditions: in vivo; summary of the method: as §7
[24] = Metabolic stability in bile-duct cannulated Sprague-Dawley rat assessed as parent compound remaining in liver at 3 mg/kg, iv measured over 8 hrs post dose; assay type: ADME, organism-based; conditions: read-out: Stability
Summary of the method: (§8)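 Bile-duct cannulated rats dosed in vivo. Parent and metabolites in each matrix were expressed as relative peak areas of the drug-related components detected, at the stated sampling time or collection period post dose.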

[25] = Half life in wild type Sprague-Dawley rat liver microsomes at 5 uM preincubated for 3 mins followed by NADPH addition measured after 1 hr by HPLC/MS analysis; assay type: ADME
[26] = Mean residence time in wild type Sprague-Dawley rat at 1 mg/kg, iv or 3 mg/kg, po; assay type: ADME, organism-based; conditions: in vivo; summary of the method: as §5
[27] = Dose normalized AUC in wild type Sprague-Dawley rat at 1 mg/kg, iv; assay type: ADME, organism-based; conditions: in vivo; summary of the method: as §5
[28] = Mean residence time in beagle dog at 0.1 mg/kg, iv or 0.3 mg/kg, po fasted 12 hrs prior to compound administration via cassette dosing and fed 2 hrs post dose; assay type: ADME, organism-based, Canis lupus familiaris; conditions: in vivo; summary of the method: as §7
[29] = Metabolic stability in bile-duct cannulated Sprague-Dawley rat assessed as parent compound remaining in kidney at 3 mg/kg, iv measured over 8 hrs post dose; assay type: ADME, organism-based; conditions: read-out: Stability; summary of the method: as §8
[30] = Half life in wild type Sprague-Dawley rat liver S9 fraction at 1 uM in absence of NADPH by HPLC/MS analysis
[31] = Dose normalized AUC in beagle dog at 0.1 mg/kg, iv fasted 12 hrs prior to compound administration via cassette dosing and fed 2 hrs post dose; assay type: ADME, organism-based, Canis lupus familiaris; conditions: in vivo; summary of the method: as §7
[32] = Oral bioavailability in beagle dog at 0.3 mg/kg fasted 12 hrs prior to compound administration via cassette dosing and fed 2 hrs post dose; assay type: ADME, organism-based, Canis lupus familiaris; conditions: in vivo; summary of the method: as §6
[33] = Dose normalized AUC in beagle dog at 0.3 mg/kg, po fasted 12 hrs prior to compound administration via cassette dosing and fed 2 hrs post dose; assay type: ADME, organism-based, Canis lupus familiaris; conditions: in vivo; summary of the method: as §7
[34] = Terminal elimination half life in wild type Sprague-Dawley rat at 1 mg/kg, iv or 3 mg/kg, po; assay type: ADME, organism-based; conditions: in vivo, read-out: beta t1/2 (converted); summary of the method: as §4
[35] = Dose normalized Cmax in wild type Sprague-Dawley rat at 1 mg/kg, iv or 3 mg/kg, po; assay type: ADME, organism-based; conditions: in vivo; summary of the method: as §5

Drug metabolism [1]: Metabolite_Detected | Drug metabolism [2]: Metabolite_Notdetected
SMILES: O=C(c1ccc(OCCN2CCCCC2)cc1)c1c(-c2ccc(O)cc2)sc2cc(O)ccc12 [RALOXIFENE]

IC50 [3]: 16 nM | IC50 [4]: 280 nM | solubility thermodynamic at 16 h [5]: < 4 µM | logP [6]: 4.6 | IC50 [7]: 270 nM | solubility [8]: Soluble | solubility thermodynamic at 16 h [9]: > 1000 µM | fraction unbound at 4 h, 5 µM [10]: < 0.01 | IC50 [11]: 2500 nM
SMILES: c1ccc(-c2cc3c(cn2)ncc2ncn(-c4ccc5nc(NCCN6CCOCC6)sc5c4)c23)cc1

half-life at 1 µM [12]: > 2 h | IC50 [3]: 6 nM | IC50 [4]: 60 nM | AUC [13]: 4575 nmol·h | solubility thermodynamic at 16 h [5]: 136 µM (≈ 70.3 µg/mL) | half-life at 5 µM [14]: 0.167 h | AUC [15]: 2057 nmol·h | bioavailability [16]: 26% | logP [6]: 3.3 | IC50 [7]: 60 nM | AUC/dose [17]: 31 nmol·h | IC50 [18]: 200 nM | half-life [19]: 3.2 h | Tmax [20]: 0.3 h | clearance [21]: 25 mL/min/kg | solubility thermodynamic at 16 h [9]: > 1000 µM | clearance [22]: 277 mL/min/kg | Cmax/dose [23]: 61 nM | remaining at 8 h [24]: 28% | half-life at 5 µM [25]: 3 min | fraction unbound at 4 h, 5 µM [10]: 0.03 | MRT [26]: 1.2 h | AUC/dose [27]: 119 nmol·h | MRT [28]: 2.4 h | remaining at 8 h [29]: 22% | half-life at 1 µM [30]: < 5 min | AUC/dose [31]: 1570 nmol·h | bioavailability [32]: 61% | AUC/dose [33]: 957 nmol·h | IC50 [11]: 200 nM | half-life [34]: 2.1 h | Cmax/dose [35]: 12 nM
SMILES: CC(CN1CCOCC1)Nc1ccc2cc(-n3cnc4cnc5cnc(-c6ccncc6)cc5c43)ccc2n1 (racemic)
Activity (Canis familiaris): Active
